ChEMBL document CHEMBL4308909, “Synthesis, Antioxidant Activity and Cytotoxicity of N-Functionalized Organotellurides” (Bioorg Med Chem, 2019)
Converted amounts (≈) assume the structure as drawn. The source made the active and inactive calls. The calls are words filed in the database; no cut-off is given here.

Columns and labels:
L929 [1] = assay: Cytotoxicity against mouse L929 cells assessed as reduction in cell viability at 3.9 to 15.6 ug/ml after 24 hrs by neutral red staining-based spectrophotometric analysis; conditions: l929, 24 h
Summary of the method: (§1)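 L929 fibroblasts grown in DMEM with 2 mM L-glutamine, 10% FBS, penicillin/streptomycin, 37 °C, 5% CO₂. Cells seeded at 2.5 × 10⁵ cells ml⁻¹ and treated after 24 h with 1.95–15.625 μg mL⁻¹ for 24 h (DMSO ≤1.5% final). Neutral red (40 μg mL⁻¹) for 3 h, fixed, dye extracted with ethanol/acetic acid, read at 540 nm. Compared with negative control by Tukey's test.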

L929 [2] = assay: Cytotoxicity against mouse L929 cells assessed as reduction in cell viability at 1.9 ug/ml after 24 hrs by neutral red staining-based spectrophotometric analysis; conditions: l929, 24 h; summary of the method: as §1
[3] = Antioxidant activity assessed as ferric ion reducing activity by measuring trolox equivalents after 40 mins by FRAP assay; format: functional
Summary of the method: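 Samples at several concentrations incubated with reagent at 37 °C for 40 min in the dark, absorbance read at 593 nm. Expressed as trolox equivalent antioxidant capacity. Quercetin reference.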

[4] = Antioxidant activity of the compound assessed as DPPH radical scavenging activity after 30 mins by spectrophotometric method; format: functional
Summary of the method: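 Methanolic DPPH (130 μmol L⁻¹ before mixing, 1:1 with sample) mixed with methanolic samples at several concentrations, 30 min at room temperature in the dark, absorbance at 517 nm. Percent scavenging calculated against a methanol-plus-DPPH control. IC50 from linear regression, triplicate. Quercetin reference.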

[5] = Antioxidant activity assessed as ABTS radical scavenging activity after 16 hrs by spectrophotometric analysis; format: functional
Summary of the method: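 ABTS radical cation generated from ABTS (7 mmol L⁻¹) plus potassium persulfate (140 mmol L⁻¹), 16 h at room temperature in the dark, diluted in ethanol to absorbance 0.70 at 734 nm. Sample added at several concentrations, read at 734 nm after 6 min. Trolox calibration curve (20–600 μmol L⁻¹) in ethanol, results in mmol TE g⁻¹. Quercetin reference.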

L929 [6] = assay: Cytotoxicity against mouse L929 cells assessed as reduction in cell viability at 1.9 to 15.6 ug/ml after 24 hrs by neutral red staining-based spectrophotometric analysis; conditions: l929, 24 h; summary of the method: as §1

SMILES	Activity (L929 [1])	Activity (L929 [2])	Activity [3]	IC50 [4]	Activity [5]	Activity (L929 [6])
CCCC[Te]c1cccc(/C(C)=N/O)c1	Toxic	Non-Toxic	Active	5.12 µg/mL	Active	–
C/C(=N\O)c1ccc([Te]CCCO)cc1	–	–	inactive	13.06 µg/mL	–	Non-Toxic
CCCCNC(C)c1ccc([Te]CCCC)cc1 (centres undefined)	Non-Toxic	–	inactive	8.63 µg/mL	inactive	–
O=c1c(O)c(-c2ccc(O)c(O)c2)oc2cc(O)cc(O)c12 [QUERCETIN]	–	–	Active	2.54 µg/mL (≈ 8.4 µM)	Active	–
C=CCNC(C)c1ccc([Te]CCCC)cc1 (centres undefined)	–	–	–	> 100 µg/mL	–	–
CCCC[Te]c1ccc(C(C)N)cc1 (centres undefined)	Toxic	Non-Toxic	Active	12.07 µg/mL	Active	–
CCCC[Te]c1ccc(/C(C)=N/N)cc1	–	–	–	5.08 µg/mL	–	Non-Toxic
CCCC[Te]c1cccc(C(C)N)c1 (centres undefined)	Toxic	Non-Toxic	Active	19.22 µg/mL	Active	–
CCCC[Te]c1ccc(C(C)NCC(C)C)cc1 (centres undefined)	Non-Toxic	–	inactive	12.49 µg/mL	inactive	–
CCCC[Se]c1ccc(C(C)N)cc1 (centres undefined)	–	–	–	> 100 µg/mL	–	–
CCCC[Te]c1ccc(/C(C)=N/O)cc1	Toxic	Non-Toxic	Active	7.79 µg/mL	Active	–
CCCC[Te]c1ccc(C(C)NCc2ccccc2)cc1 (centres undefined)	Non-Toxic	–	inactive	11.41 µg/mL	inactive	–
CCCC[Se]c1cccc(C(C)N)c1 (centres undefined)	–	–	–	> 100 µg/mL	–	–
CCCC[Se]c1ccc(C(C)NCC(C)C)cc1 (centres undefined)	–	–	–	> 100 µg/mL	–	–
